Reference: PMC7974029 (The Journal of Biological Chemistry, 2021)
pKd: −log10 of the molar value. Blank lines part the entries; values can stand above or below the molecule they belong to.

Legend:
[1] = target: T1, BfSGBP-B (Bacteroides fluxus, UniProt F3PPH3); assay: ITC of laminarioligosaccharides and MLG oligosaccharides with BfSGBP-B; assay type: binding
T1 sequence (F3PPH3 21-290): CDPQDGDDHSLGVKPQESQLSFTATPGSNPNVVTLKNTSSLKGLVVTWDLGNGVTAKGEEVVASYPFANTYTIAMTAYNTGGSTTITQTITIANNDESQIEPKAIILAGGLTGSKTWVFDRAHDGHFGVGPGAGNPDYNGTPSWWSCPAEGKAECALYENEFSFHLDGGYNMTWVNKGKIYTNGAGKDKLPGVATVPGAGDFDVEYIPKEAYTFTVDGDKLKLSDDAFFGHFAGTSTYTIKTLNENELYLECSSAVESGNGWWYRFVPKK
Summary of the method: (§1)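 Recombinant SGBP from E. coli BL21(DE3) (IMAC, tag cleavage, SEC) at 100 μM in the cell was titrated with 1 mM laminari- or mixed-linkage gluco-oligosaccharide, all in 20 mM HEPES pH 7.0, at 25 °C. One 0.2 μl injection, then 18 × 2 μl at 150 s intervals, stirring 750 rpm. Isotherms were fitted with stoichiometry n fixed at 1.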

[2] = target: T2, BtSGBP-A (Bacteroides thetaiotaomicron, UniProt A0A173VPY3); assay: ITC of laminarioligosaccharides with BtSGBP-A; assay type: binding; conditions: for KD: BtSGBP-A, ITC, value as given in running text
T2 sequence (A0A173VPY3 23-515): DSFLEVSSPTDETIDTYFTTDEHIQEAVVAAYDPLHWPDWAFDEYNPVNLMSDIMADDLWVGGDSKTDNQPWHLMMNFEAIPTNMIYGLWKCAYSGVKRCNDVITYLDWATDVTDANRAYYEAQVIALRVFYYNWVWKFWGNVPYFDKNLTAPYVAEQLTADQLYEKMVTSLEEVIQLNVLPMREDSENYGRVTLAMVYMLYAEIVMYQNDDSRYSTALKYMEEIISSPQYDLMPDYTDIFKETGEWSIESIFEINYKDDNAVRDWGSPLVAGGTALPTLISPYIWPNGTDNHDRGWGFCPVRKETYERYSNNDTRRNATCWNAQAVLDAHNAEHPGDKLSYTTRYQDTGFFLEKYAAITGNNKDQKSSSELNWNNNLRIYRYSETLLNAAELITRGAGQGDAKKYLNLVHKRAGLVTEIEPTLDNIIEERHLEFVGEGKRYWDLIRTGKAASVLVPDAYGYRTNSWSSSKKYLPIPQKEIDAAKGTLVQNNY
Summary of the method: as §1

[3] = tested on: CBML-middle of BuSGBP-B; assay: Affinity gel electrophoresis, BuSGBP-B CBML-middle domain; assay type: binding, Bacteroides uniformis; conditions: 0.1% (w/v) polysaccharide in native gel
Summary of the method: (§2)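 Native PAGE with 10% (w/v) acrylamide cast with 0.1% (w/v) polysaccharide, or water for the control gel. 6.0 μg recombinant SGBP domain (His₆-tagged, E. coli BL21(DE3), Ni-IMAC, tag removed, size-exclusion purified) and 5.0 μg BSA reference were loaded. Gels were run nondenaturing at 80 V, 3 h, room temperature, and stained with Coomassie Brilliant Blue.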

[4] = tested on: CBML-middle domain of BtSGBP; assay: Affinity gel electrophoresis, BtSGBP-B CBML-middle domain; assay type: binding, Bacteroides thetaiotaomicron; conditions: 0.1% (w/v) polysaccharide in native gel
Summary of the method: as §2

[5] = tested on: BuSGBP-B; conditions: BuSGBP-B full length; cited from earlier work
[6] = target: T1, BfSGBP-B; conditions: BfSGBP-B full length; cited from earlier work
[7] = tested on: CBML-distal of BuSGBP-B; assay: Affinity gel electrophoresis, BuSGBP-B CBML-distal domain; assay type: binding, Bacteroides uniformis; conditions: 0.1% (w/v) polysaccharide in native gel
Summary of the method: as §2

[8] = tested on: BuSGBP-A; conditions: cited from earlier work

Molecule: OC[C@H]1O[C@@H](O[C@H]2[C@H](O)[C@@H](O)[C@H](O[C@H]3[C@H](O)[C@@H](CO)OC(O)[C@@H]3O)O[C@@H]2CO)[C@H](O)[C@@H](O)[C@@H]1O (stereo partly drawn) [G4G3G]
binding to BfSGBP-B by ITC (in words) [1]: binding

Molecule: OC[C@H]1O[C@@H](O[C@H]2[C@H](O)[C@@H](O)[C@H](O[C@H]3[C@H](O)[C@@H](O)[C@H](O[C@H]4[C@H](O)[C@@H](CO)OC(O)[C@@H]4O)O[C@@H]3CO)O[C@@H]2CO)[C@H](O)[C@@H](O)[C@@H]1O (stereo partly drawn) [G4G4G3G]
binding to BfSGBP-B by ITC (in words) [1]: binding

Molecule: OC[C@H]1O[C@@H](O[C@@H]2[C@@H](O)[C@H](O[C@@H]3[C@@H](O)[C@H](O[C@@H]4[C@@H](O)[C@H](O[C@@H]5[C@@H](O)[C@H](O[C@H]6[C@H](O)[C@@H](CO)OC(O)[C@@H]6O)O[C@H](CO)[C@H]5O)O[C@H](CO)[C@H]4O)O[C@H](CO)[C@H]3O)O[C@H](CO)[C@H]2O)[C@H](O)[C@@H](O)[C@@H]1O (stereo partly drawn) [Laminarihexaose]
pKd [2]: 4.59

Molecule: β(1,3)-glucan
binding by affinity gel electrophoresis (AGE) [3]: bind | binding by affinity gel electrophoresis (AGE) [7]: bind | polysaccharide binding [8]: does not display binding | polysaccharide binding [5]: bind | polysaccharide binding [6]: bind

Now from value to molecule, other results behind:

pKd [2]: 3.68
Molecule: OC[C@H]1O[C@@H](O[C@@H]2[C@@H](O)[C@H](O[C@@H]3[C@@H](O)[C@H](O[C@@H]4[C@@H](O)[C@H](O[C@H]5[C@H](O)[C@@H](CO)OC(O)[C@@H]5O)O[C@H](CO)[C@H]4O)O[C@H](CO)[C@H]3O)O[C@H](CO)[C@H]2O)[C@H](O)[C@@H](O)[C@@H]1O (stereo partly drawn) [Laminaripentaose]

KD [2]: too weak to be quantified
Molecule: OC[C@H]1O[C@@H](O[C@@H]2[C@@H](O)[C@H](O[C@@H]3[C@@H](O)[C@H](O[C@H]4[C@H](O)[C@@H](CO)OC(O)[C@@H]4O)O[C@H](CO)[C@H]3O)O[C@H](CO)[C@H]2O)[C@H](O)[C@@H](O)[C@@H]1O (stereo partly drawn) [Laminaritetraose]

KD [2]: too weak to be quantified
Molecule: OC[C@H]1O[C@@H](O[C@@H]2[C@@H](O)[C@H](O[C@H]3[C@H](O)[C@@H](CO)OC(O)[C@@H]3O)O[C@H](CO)[C@H]2O)[C@H](O)[C@@H](O)[C@@H]1O (stereo partly drawn) [Laminaritriose]

binding by affinity gel electrophoresis (AGE) [3]: exclusively responsible for the binding | binding by affinity gel electrophoresis (AGE) [4]: cannot bind
Molecule: mixed-linkage β(1,3)/β(1,4)-glucan [MLG]
polysaccharide binding [5]: bind | polysaccharide binding [6]: bind
